Laboratory results published in PMC11656131 (Angewandte Chemie (International Ed. in English), 2024).
“Also recorded” adds a separate entry of the source.

Molecular target: T1, CERT (Homo sapiens, UniProt Q9Y5P4)
T1 sequence (Q9Y5P4 1-598 isoform Q9Y5P4-2): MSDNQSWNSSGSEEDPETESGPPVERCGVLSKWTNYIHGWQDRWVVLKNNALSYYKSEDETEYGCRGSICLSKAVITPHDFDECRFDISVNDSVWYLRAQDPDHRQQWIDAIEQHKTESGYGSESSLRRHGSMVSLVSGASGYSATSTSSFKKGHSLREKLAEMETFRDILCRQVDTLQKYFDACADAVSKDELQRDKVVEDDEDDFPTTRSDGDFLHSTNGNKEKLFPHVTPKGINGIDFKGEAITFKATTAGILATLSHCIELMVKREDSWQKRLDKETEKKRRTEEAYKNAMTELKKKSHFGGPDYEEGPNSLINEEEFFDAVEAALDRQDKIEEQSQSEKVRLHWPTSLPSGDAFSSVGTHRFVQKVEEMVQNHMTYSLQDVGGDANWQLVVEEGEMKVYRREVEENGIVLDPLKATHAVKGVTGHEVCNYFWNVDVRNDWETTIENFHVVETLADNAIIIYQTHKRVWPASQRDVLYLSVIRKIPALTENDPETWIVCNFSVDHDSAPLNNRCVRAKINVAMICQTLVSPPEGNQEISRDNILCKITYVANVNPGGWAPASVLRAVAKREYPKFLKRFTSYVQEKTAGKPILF
Test: NanoBRET live-cell CERT assay
Assay type: cell-based
Conditions: cells pre-treated with SACLAC
In short: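 HeLa cells (or CERT-deficient HeLa) were transfected with NLuc fused N-terminally to full-length CERT, split into 96-well plates next day and incubated overnight. Nano-Glo Vivazine live-cell substrate was added, then NR-Cer acceptor (0.2 µM, or titrated) with test compound. mBRET was read relative to untreated (100% BRET). Library screen at 0.2 µM in single determination; dose-response in triplicate, Hill fit.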

Question: With `CCCCCCCCCCCCCCC[C@@H](O)[C@H](CO)NC(=O)CCl` [SACLAC] as the molecule, how does the “mBRET after pre-treatment with acid ceramidase inhibitor” value read?
Answer: no effect on BRET efficiency; also recorded: only slightly elevated mBRET values
